# ChEMBL document CHEMBL1145884, “Synthesis and biological activity of novel 1beta-methylcarbapenems with oxyiminopyrrolidinylamide moiety” (2003)
# Experiments:
# [1] = Compound was evaluated for its relative half life of hydrolysis to meropenem by partially purified porcine renal dihydropeptidase-I (DHP-I); format: functional; conditions: Sus scrofa
# Enterobacter cloacae [2] = experiment: Compound was evaluated for its antibacterial activity against Enterobacter cloacae P99; format: functional
# Escherichia coli [3] = experiment: Compound was evaluated for its antibacterial activity against Escherichia coli CCARM 1116 MDR; format: functional
# Escherichia coli [4] = experiment: Compound was evaluated for its antibacterial activity against Escherichia coli CCARM 1117 MDR; format: functional
# Escherichia coli [5] = experiment: Compound was evaluated for its antibacterial activity against Escherichia coli DC 0; format: functional
# Escherichia coli [6] = experiment: Compound was evaluated for its antibacterial activity against Escherichia coli DC 2; format: functional
# Escherichia coli [7] = experiment: Compound was evaluated for its antibacterial activity against Escherichia coli TEM; format: functional
# Escherichia coli [8] = experiment: Antibacterial activity against Escherichia coli 078; format: functional
# Summary of the method: (§1)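 MIC was determined by agar dilution on Mueller–Hinton medium.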
# Escherichia coli [9] = experiment: Antibacterial activity against Escherichia coli 1507E; format: functional; summary of the method: as §1
# Escherichia coli [10] = experiment: Compound was evaluated for its antibacterial activity against Escherichia coli 0157:H7; format: functional
# Escherichia coli [11] = experiment: Compound was evaluated for its antibacterial activity against Escherichia coli ATCC 25922; format: functional
# Escherichia coli [12] = experiment: Compound was evaluated for its antibacterial activity against Escherichia coli CCARM 1108 MDR; format: functional
# Escherichia coli [13] = experiment: Compound was evaluated for its antibacterial activity against Escherichia coli CCARM 1109 MDR; format: functional
# Escherichia coli [14] = experiment: Compound was evaluated for its antibacterial activity against Escherichia coli CCARM 1111 MDR; format: functional
# Escherichia coli [15] = experiment: Compound was evaluated for its antibacterial activity against Escherichia coli CCARM 1112 MDR; format: functional
# Escherichia coli [16] = experiment: Compound was evaluated for its antibacterial activity against Escherichia coli CCARM 1113 MDR; format: functional
# Escherichia coli [17] = experiment: Compound was evaluated for its antibacterial activity against Escherichia coli CCARM 1114 MDR; format: functional
# Escherichia coli [18] = experiment: Compound was evaluated for its antibacterial activity against Escherichia coli CCARM 1115 MDR; format: functional
# Enterobacter cloacae [19] = experiment: Antibacterial activity against Enterobacter cloacae 1321E; format: functional; summary of the method: as §1
# Klebsiella pneumoniae [20] = experiment: Compound was evaluated for its antibacterial activity against Klebsiella pneumoniae 9 ESBL; format: functional
# Klebsiella oxytoca = experiment: Compound was evaluated for its antibacterial activity against Klebsiella oxytoca 1082E; format: functional
# Klebsiella pneumoniae [21] = experiment: Compound was evaluated for its antibacterial activity against Klebsiella pneumoniae 1 ESBL; format: functional
# Klebsiella pneumoniae [22] = experiment: Compound was evaluated for its antibacterial activity against Klebsiella pneumoniae 10 ESBL; format: functional
# Klebsiella pneumoniae [23] = experiment: Compound was evaluated for its antibacterial activity against Klebsiella pneumoniae 3 ESBL; format: functional
# Klebsiella pneumoniae [24] = experiment: Compound was evaluated for its antibacterial activity against Klebsiella pneumoniae 4 ESBL; format: functional
# Klebsiella pneumoniae [25] = experiment: Compound was evaluated for its antibacterial activity against Klebsiella pneumoniae 5 ESBL; format: functional
# Klebsiella aerogenes = experiment: Antibacterial activity against Klebsiella aerogenes 1522E; format: functional; summary of the method: as §1
# Pseudomonas aeruginosa [26] = experiment: Compound was evaluated for its antibacterial activity against Pseudomonas aeruginosa 1 MDR; format: functional
# Pseudomonas aeruginosa [27] = experiment: Compound was evaluated for its antibacterial activity against Pseudomonas aeruginosa 2 MDR; format: functional
# Pseudomonas aeruginosa [28] = experiment: Compound was evaluated for its antibacterial activity against Pseudomonas aeruginosa ATCC 27853; format: functional
# Pseudomonas aeruginosa [29] = experiment: Antibacterial activity against Pseudomonas aeruginosa 1771M; format: functional; summary of the method: as §1
# Pseudomonas aeruginosa [30] = experiment: Antibacterial activity against Pseudomonas aeruginosa 9027; format: functional; summary of the method: as §1
# Shigella sonnei = experiment: Compound was evaluated for its antibacterial activity against Shigella sonnei ATCC 9290; format: functional
# Salmonella enteritidis [31] = experiment: Compound was evaluated for its antibacterial activity against […] enteritidis; format: functional, Salmonella enterica subsp. enterica serovar Enteritidis; conditions: Salmonella enterica
# Salmonella enteritidis [32] = experiment: Compound was evaluated for its antibacterial activity against […] enteritidis 1; format: functional, Salmonella enterica subsp. enterica serovar Enteritidis; conditions: Salmonella enterica
# Salmonella enteritidis [33] = experiment: Compound was evaluated for its antibacterial activity against […] enteritidis 2; format: functional, Salmonella enterica subsp. enterica serovar Enteritidis; conditions: Salmonella enterica
# Salmonella enteritidis [34] = experiment: Compound was evaluated for its antibacterial activity against […] enteritidis 3; format: functional, Salmonella enterica subsp. enterica serovar Enteritidis; conditions: Salmonella enterica
# Salmonella typhimurium [35] = experiment: Antibacterial activity against Salmonella Typhimurium; format: functional, Salmonella enterica subsp. enterica serovar Typhimurium; conditions: Salmonella enterica; summary of the method: as §1
# Salmonella typhimurium [36] = experiment: Compound was evaluated for its antibacterial activity against Salmonella Typhimurium; format: functional, Salmonella enterica subsp. enterica serovar Typhimurium; conditions: Salmonella enterica
# Salmonella typhimurium [37] = experiment: Compound was evaluated for its antibacterial activity against Salmonella Typhimurium 1; format: functional, Salmonella enterica subsp. enterica serovar Typhimurium; conditions: Salmonella enterica
# Salmonella typhimurium [38] = experiment: Compound was evaluated for its antibacterial activity against Salmonella Typhimurium 2; format: functional, Salmonella enterica subsp. enterica serovar Typhimurium; conditions: Salmonella enterica
# Shigella flexneri = experiment: Compound was evaluated for its antibacterial activity against Shigella flexneri ATCC 9199; format: functional
# Streptococcus pyogenes = experiment: Antibacterial activity against Streptococcus pyogenes 308A; format: functional
# Staphylococcus aureus [39] = experiment: Antibacterial activity against Staphylococcus aureus 285; format: functional
# Staphylococcus aureus [40] = experiment: Antibacterial activity against Staphylococcus aureus 503; format: functional
# Staphylococcus aureus [41] = experiment: Antibacterial activity against Staphylococcus aureus SG 511; format: functional
# Escherichia coli [42] = experiment: Compound was evaluated for its antibacterial activity against Escherichia coli CCARM 1110 MDR; format: functional
# Klebsiella pneumoniae [43] = experiment: Compound was evaluated for its antibacterial activity against Klebsiella pneumoniae 2 ESBL; format: functional
# Klebsiella pneumoniae [44] = experiment: Compound was evaluated for its antibacterial activity against Klebsiella pneumoniae 6 ESBL; format: functional
# Pseudomonas aeruginosa [45] = experiment: Compound was evaluated for its antibacterial activity against Pseudomonas aeruginosa 3 MDR; format: functional
# Pseudomonas aeruginosa [46] = experiment: Antibacterial activity against Pseudomonas aeruginosa 1592E
# Klebsiella pneumoniae [47] = experiment: Compound was evaluated for its antibacterial activity against Klebsiella pneumoniae
# Klebsiella pneumoniae [48] = experiment: as above; remark: listed apart in the source
smiles,measurement,setting,value
C[C@@H](O)[C@H]1C(=O)N2C(C(=O)O)=C(S[C@@H]3CN[C@H](C(=O)N(C)C)C3)[C@H](C)[C@H]12 [MEROPENEM],relative t1/2 (DHP-I hydrolysis vs meropenem),[1],1
same,MIC,Enterobacter cloacae [2],0.03 µg/mL
same,MIC,Escherichia coli [3],0.03 µg/mL
same,MIC,Escherichia coli [4],0.03 µg/mL
same,MIC,Escherichia coli [5],0.03 µg/mL
same,MIC,Escherichia coli [6],0.03 µg/mL
same,MIC,Escherichia coli [7],0.016 µg/mL
same,MIC,Escherichia coli [8],0.025 µg/mL
same,MIC,Escherichia coli [9],0.025 µg/mL
same,MIC,Escherichia coli [10],0.03 µg/mL
same,MIC,Escherichia coli [11],0.016 µg/mL
same,MIC,Escherichia coli [12],0.03 µg/mL
same,MIC,Escherichia coli [13],0.03 µg/mL
same,MIC,Escherichia coli [14],0.016 µg/mL
same,MIC,Escherichia coli [15],0.016 µg/mL
same,MIC,Escherichia coli [16],0.03 µg/mL
same,MIC,Escherichia coli [17],0.03 µg/mL
same,MIC,Escherichia coli [18],0.016 µg/mL
same,MIC,Enterobacter cloacae [19],0.025 µg/mL
same,MIC,Klebsiella pneumoniae [20],0.03 µg/mL
same,MIC,Klebsiella oxytoca,0.06 µg/mL
same,MIC,Klebsiella pneumoniae [21],0.03 µg/mL
same,MIC,Klebsiella pneumoniae [22],0.016 µg/mL
same,MIC,Klebsiella pneumoniae [23],0.06 µg/mL
same,MIC,Klebsiella pneumoniae [24],0.016 µg/mL
same,MIC,Klebsiella pneumoniae [25],0.016 µg/mL
same,MIC,Klebsiella aerogenes,0.049 µg/mL
same,MIC,Pseudomonas aeruginosa [26],1 µg/mL
same,MIC,Pseudomonas aeruginosa [27],8 µg/mL
same,MIC,Pseudomonas aeruginosa [28],0.5 µg/mL
same,MIC,Pseudomonas aeruginosa [29],0.049 µg/mL
same,MIC,Pseudomonas aeruginosa [30],0.195 µg/mL
same,MIC,Shigella sonnei,0.03 µg/mL
same,MIC,Salmonella enteritidis [31],0.016 µg/mL
same,MIC,Salmonella enteritidis [32],0.016 µg/mL
same,MIC,Salmonella enteritidis [33],0.016 µg/mL
same,MIC,Salmonella enteritidis [34],0.03 µg/mL
same,MIC,Salmonella typhimurium [35],0.049 µg/mL
same,MIC,Salmonella typhimurium [36],0.03 µg/mL
same,MIC,Salmonella typhimurium [37],0.03 µg/mL
same,MIC,Salmonella typhimurium [38],0.016 µg/mL
same,MIC,Shigella flexneri,0.03 µg/mL
same,MIC,Streptococcus pyogenes,0.013 µg/mL
same,MIC,Staphylococcus aureus [39],0.195 µg/mL
same,MIC,Staphylococcus aureus [40],0.098 µg/mL
same,MIC,Staphylococcus aureus [41],0.195 µg/mL
same,MIC,Escherichia coli [42],0.016 µg/mL
same,MIC,Klebsiella pneumoniae [43],0.03 µg/mL
same,MIC,Klebsiella pneumoniae [44],0.03 µg/mL
same,MIC,Pseudomonas aeruginosa [45],8 µg/mL
same,MIC,Pseudomonas aeruginosa [46],0.195 µg/mL
same,MIC,Klebsiella pneumoniae [47],0.06 µg/mL
same,MIC,Klebsiella pneumoniae [48],0.06 µg/mL
CO/N=C1/CCN(C(=O)[C@@H]2C[C@H](SC3=C(C(=O)O)N4C(=O)[C@H]([C@@H](C)O)[C@H]4[C@H]3C)CN2)C1,MIC,Escherichia coli [8],0.049 µg/mL
same,MIC,Escherichia coli [9],0.049 µg/mL
same,MIC,Enterobacter cloacae [19],0.049 µg/mL
same,MIC,Klebsiella aerogenes,0.049 µg/mL
same,MIC,Pseudomonas aeruginosa [29],0.781 µg/mL
same,MIC,Pseudomonas aeruginosa [30],0.391 µg/mL
same,MIC,Salmonella typhimurium [35],0.098 µg/mL
same,MIC,Pseudomonas aeruginosa [46],3.12 µg/mL
C[C@@H](O)[C@H]1C(=O)N2C(C(=O)O)=C(S[C@@H]3CN[C@H](C(=O)N4C/C(=N\O)C(CN)C4)C3)[C@H](C)[C@H]12 (some centres not stated),relative t1/2 (DHP-I hydrolysis vs meropenem),[1],0.31
same,MIC,Escherichia coli [8],0.025 µg/mL
same,MIC,Escherichia coli [9],0.049 µg/mL
same,MIC,Enterobacter cloacae [19],0.049 µg/mL
same,MIC,Klebsiella aerogenes,0.098 µg/mL
same,MIC,Pseudomonas aeruginosa [29],0.098 µg/mL
same,MIC,Pseudomonas aeruginosa [30],0.195 µg/mL
same,MIC,Salmonella typhimurium [35],0.098 µg/mL
same,MIC,Streptococcus pyogenes,0.002 µg/mL
same,MIC,Staphylococcus aureus [39],0.195 µg/mL
same,MIC,Staphylococcus aureus [40],0.098 µg/mL
same,MIC,Staphylococcus aureus [41],0.098 µg/mL
same,MIC,Pseudomonas aeruginosa [46],0.098 µg/mL
CO/N=C1\CN(C(=O)[C@@H]2C[C@H](SC3=C(C(=O)O)N4C(=O)[C@H]([C@@H](C)O)[C@H]4[C@H]3C)CN2)CC1CN (some centres not stated),relative t1/2 (DHP-I hydrolysis vs meropenem),[1],0.25
same,MIC,Escherichia coli [8],0.025 µg/mL
same,MIC,Escherichia coli [9],0.049 µg/mL
same,MIC,Enterobacter cloacae [19],0.025 µg/mL
same,MIC,Klebsiella aerogenes,0.098 µg/mL
same,MIC,Pseudomonas aeruginosa [29],0.098 µg/mL
same,MIC,Pseudomonas aeruginosa [30],0.391 µg/mL
same,MIC,Salmonella typhimurium [35],0.098 µg/mL
same,MIC,Streptococcus pyogenes,0.004 µg/mL
same,MIC,Staphylococcus aureus [39],0.195 µg/mL
same,MIC,Staphylococcus aureus [40],0.049 µg/mL
same,MIC,Staphylococcus aureus [41],0.098 µg/mL
same,MIC,Pseudomonas aeruginosa [46],0.195 µg/mL
